Test results taken from ChEMBL document CHEMBL1821722, “Design, synthesis and biological evaluation of novel desmuramyldipeptide analogs” (Eur J Med Chem, 2011).
The source made the active and inactive calls. No cut-off for these calls is given here.

Columns and labels:
PBMC [1] = experiment: Immunomodulatory effect in human PBMC cells assessed as increase in LPS-induced IL-10 release at 20.2 uM after 18 hrs by flow cytometry analysis relative to LPS; format: functional
Outline: (§1)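 Human PBMC isolated from healthy-donor buffy coats on a Ficoll-Paque gradient. Cultured in RPMI 1640 with 10% heat-inactivated FCS, 2 mM L-glutamine and 50 µM 2-mercaptoethanol. 0.5 × 10⁶ cells exposed to 20.2 µM compound plus 10 ng/ml LPS, DMSO ≤0.1%, for 18 h at 37 °C in 5% CO₂. Supernatant cytokines measured by flow cytometric bead assay. Values are % of LPS alone, mean ± SD of 4 samples, two donors.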

PBMC [2] = experiment: Immunomodulatory effect in human PBMC cells assessed as increase in LPS-induced IL-6 release at 20.2 uM after 18 hrs by flow cytometry analysis relative to LPS; format: functional; outline: as §1
THP-1 [3] = experiment: Cytotoxicity against human THP1 cells assessed as LDH release at 20.2 uM; format: cell-based; details: thp-1, 20.2 µM
Outline: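 LDH leakage into the medium used as the cytotoxicity read-out, taken at the highest concentration tested.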

PBMC [4] = experiment: Immunostimulatory effect in human PBMC cells assessed as increase in […]/ionomycin-induce IL-8a release at 20.2 uM after 18 hrs by flow cytometry analysis relative to PMA and ionomycin; format: functional
Outline: (§2)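 PBMC prepared from donor buffy coat on Ficoll-Paque and kept in supplemented RPMI 1640. Cells (0.5 × 10⁶) given 20.2 µM compound with PMA 3.33 ng/ml and ionomycin 500 nM (final) for 18 h at 37 °C, 5% CO₂. Supernatant IL-1β, IL-6, IL-8, IL-10 and TNF-α read by flow cytometry. Expressed relative to PMA/ionomycin alone, mean ± SD of 4 samples, two donors.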

PBMC [5] = experiment: Immunomodulatory effect in human PBMC cells assessed as increase in LPS-induced TNFalpha release at 20.2 uM after 18 hrs by flow cytometry analysis relative to LPS; format: functional; outline: as §1
PBMC [6] = experiment: Immunostimulatory effect in human PBMC cells assessed as increase in […]/ionomycin-induce IL-6 release at 20.2 uM after 18 hrs by flow cytometry analysis relative to PMA and ionomycin; format: functional; outline: as §2
THP-1 [7] = experiment: Immunomodulatory effect in human THP1 cells assessed as increase in LPS-induced TNF-alpha release at 20.2 uM after 24 hrs by sandwich ELISA relative to LPS; format: functional
Outline: (§3)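 THP-1 cells at 10⁶ cells/ml in RPMI 1640 with 10% heat-inactivated FCS. Co-incubated 24 h with compound (0.2–200 µM) plus E. coli 0127:B8 LPS 1 ng/ml, DMSO vehicle ≤0.2% final. TNF-α in supernatant expressed as % of LPS-induced release, mean ± SD of 6 samples.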

PBMC [8] = experiment: Immunomodulatory effect in human PBMC cells assessed as LPS-induced IL1-beta release at 20.2 uM after 18 hrs by flow cytometry analysis relative to LPS; format: functional; outline: as §1
PBMC [9] = experiment: Immunostimulatory effect in human PBMC cells assessed as increase in […]/ionomycin-induce IL1-beta release at 20.2 uM after 18 hrs by flow cytometry analysis relative to PMA and ionomycin; format: functional; outline: as §2
PBMC [10] = experiment: Immunostimulatory effect in human PBMC cells assessed as increase in […]/ionomycin-induce IL-10 release at 20.2 uM after 18 hrs by flow cytometry analysis relative to PMA and ionomycin; format: functional; outline: as §2
PBMC [11] = experiment: Cytotoxicity against human PBMC assessed as LDH release at 20.2 uM; format: cell-based
THP-1 [12] = experiment: Toxicity in human THP1 cells assessed TNF-alpha release at 20.2 uM after 24 hrs by sandwich ELISA; format: cell-based; details: thp-1, 24 h
Outline: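 THP-1 in supplemented RPMI 1640 co-incubated 24 h with 20.2 µM compound and 1 ng/ml LPS, DMSO ≤0.2%. TNF-α release expressed as % of the LPS-only response, mean ± SD of 6 samples, Mann-Whitney U test.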

PBMC [13] = experiment: Immunomodulatory effect in human PBMC cells assessed as decrease in LPS-induced IL-8a release at 20.2 uM after 18 hrs by flow cytometry analysis relative to LPS; format: functional; set-up: scale not given: the % may be the effect or the level left; outline: as §1
PBMC [14] = experiment: Immunostimulatory effect in human PBMC cells assessed as increase in […]/ionomycin-induce TNFalpha release at 20.2 uM after 18 hrs by flow cytometry analysis relative to PMA and ionomycin; format: functional; outline: as §2
PBMC [15] = experiment: Immunomodulatory effect in human PBMC cells assessed as decrease in LPS-induced IL-6 release at 20.2 uM after 18 hrs by flow cytometry analysis relative to LPS; format: functional; set-up: scale not given: the % may be the effect or the level left; outline: as §1
PBMC [16] = experiment: Immunomodulatory effect in human PBMC cells assessed as decrease in LPS-induced IL-10 release at 20.2 uM after 18 hrs by flow cytometry analysis relative to LPS; format: functional; set-up: scale not given: the % may be the effect or the level left; outline: as §1
THP-1 [17] = experiment: Immunomodulatory effect in human THP1 cells assessed as increase in LPS-induced TNF-alpha release at 2 uM after 24 hrs by sandwich ELISA relative to LPS; format: functional; outline: as §3
THP-1 [18] = experiment: Immunomodulatory effect in human THP1 cells assessed as increase in LPS-induced TNF-alpha release at 200 uM after 24 hrs by sandwich ELISA relative to LPS; format: functional; outline: as §3
THP-1 [19] = experiment: Immunomodulatory effect in human THP1 cells assessed as increase in LPS-induced TNF-alpha release after 24 hrs by sandwich ELISA relative to LPS; format: functional, cell-based; outline: as §3
PBMC [20] = experiment: Immunomodulatory effect in human PBMC cells assessed as increase in LPS-induced IL-8a release at 20.2 uM after 18 hrs by flow cytometry analysis relative to LPS; format: functional; outline: as §1
THP-1 [21] = experiment: Immunomodulatory effect in human THP1 cells assessed as increase in LPS-induced TNF-alpha release at 0.2 uM after 24 hrs by sandwich ELISA relative to LPS; format: functional; outline: as §3
PBMC [22] = experiment: Immunomodulatory effect in human PBMC cells assessed as increase in LPS-induced TNF-alpha release at 20.2 uM after 24 hrs by sandwich ELISA; format: functional, cell-based
PBMC [23] = experiment: Immunosuppressive effect in human PBMC cells assessed as […] in […]/ionomycin-induce IL-10 release at 20.2 uM after 18 hrs by flow cytometry analysis relative to PMA and ionomycin; format: functional; outline: as §2
PBMC [24] = experiment: Immunosuppressive effect in human PBMC cells assessed as […] in […]/ionomycin-induce TNFalpha release at 20.2 uM after 18 hrs by flow cytometry analysis relative to PMA and ionomycin; format: functional; outline: as §2
PBMC [25] = experiment: Immunosuppressive effect in human PBMC cells assessed as […] in […]/ionomycin-induce IL1-beta release at 20.2 uM after 18 hrs by flow cytometry analysis relative to PMA and ionomycin; format: functional; outline: as §2
PBMC [26] = experiment: Immunosuppressive effect in human PBMC cells assessed as […] in […]/ionomycin-induce IL-6 release at 20.2 uM after 18 hrs by flow cytometry analysis relative to PMA and ionomycin; format: functional; outline: as §2
PBMC [27] = experiment: Immunosuppressive effect in human PBMC cells assessed as […] in […]/ionomycin-induce IL-8a release at 20.2 uM after 18 hrs by flow cytometry analysis relative to PMA and ionomycin; format: functional; outline: as §2

Row | Compound | Activity (PBMC [1]) [%] | Activity (PBMC [2]) [%] | Activity (THP-1 [3]) | Activity (PBMC [4]) [%] | Activity (PBMC [5]) [%] | Activity (PBMC [6]) [%] | Activity (THP-1 [7]) [%] | Activity (PBMC [8]) [%] | Activity (PBMC [9]) [%] | Activity (PBMC [10]) [%] | Activity (PBMC [11]) | Activity (THP-1 [12]) | Activity (PBMC [14]) [%] | also measured
1 | C[C@H](NC(=O)COCCN1C(=O)c2ccccc2S1(=O)=O)C(=O)N[C@H](CCC(=O)O)C(N)=O | 84.5 | 95.5 | Non-toxic | 110.5 | 104.5 | 63.5 | 114.3 | 95.5 | 122 | 89.5 | Non-toxic | Non-toxic | 83.5 | Activity (PBMC [13]): 96.5%
2 | C[C@H](NC(=O)CCCCN1C(=O)c2ccccc2S1(=O)=O)C(=O)N[C@@H](CCC(=O)O)C(N)=O |  |  | Non-toxic |  |  |  | 119.3 |  |  |  | Non-toxic | Non-toxic |  | 
3 | C[C@@H](NC(=O)CCCCN1C(=O)c2ccccc2S1(=O)=O)C(=O)N[C@H](CCC(=O)O)C(N)=O |  |  | Non-toxic |  |  |  | 115.3 |  |  |  | Non-toxic | Non-toxic |  | 
4 | C[C@H](NC(=O)COCCN1C(=O)c2ccccc2S1(=O)=O)C(=O)N[C@H](CCC(=O)O)C(=O)O |  |  | Non-toxic | 104 | 104 | 91 | 117 | 85 | 112 | 116 | Non-toxic | Non-toxic | 124 | Activity (PBMC [15]): 86%; Activity (PBMC [16]): 65.5%; Activity (PBMC [13]): 89.5%
5 | C[C@H](NC(=O)C1=C2c3ccccc3S(=O)(=O)N2CCC1)C(=O)N[C@H](CCC(=O)O)C(=O)O |  |  | Non-toxic |  |  |  | 113.3 |  |  |  | Non-toxic | Non-toxic |  | 
6 | C[C@H](NC(=O)C1=C2c3ccccc3S(=O)(=O)N2CCC1)C(=O)N[C@H](CCC(=O)O)C(N)=O | 94 | 103.5 | Non-toxic | 103 | 115 | 74 | 120.2 | 94 | 88 | 88.5 | Non-toxic | Non-toxic | 105.5 | Activity (THP-1 [17]): 92.5%; Activity (THP-1 [18]): 204.3%; Activity (THP-1 [19]): Dose-dependent effect; Activity (PBMC [20]): 98.5%; Activity (THP-1 [21]): 90.3%
7 | CC(=O)N[C@@H]1[C@@H](O[C@H](C)C(=O)N[C@@H](C)C(=O)N[C@@H](CCC(=O)O)C(N)=O)[C@H](O)[C@@H](CO)O[C@H]1O |  |  |  |  |  |  |  |  |  |  |  |  |  | Activity (PBMC [22]): Active
8 | CCOC(=O)CC[C@@H](NC(=O)[C@H](C)NC(=O)C1=C2c3ccccc3S(=O)(=O)N2CCC1)C(N)=O | 105.5 | 120 | Non-toxic | 134 | 122.5 | 139.5 | 122 | 95 | 406 | 82.5 | Non-toxic | Non-toxic | 142 | Activity (PBMC [20]): 94.5%
9 | CCCCOC(=O)[C@@H](CCC(N)=O)NC(=O)[C@H](C)NC(=O)[C@@H](C)O[C@H]1[C@H](O)[C@@H](CO)OC(O)[C@@H]1NC(C)=O (stereo partly specified) [MURABUTIDE] | 559 | 594.5 | Non-toxic | 152 | 696.5 | 439.5 | 182.6 | 416.5 | 2964.5 | 158.5 | Non-toxic | Non-toxic | 332.5 | Activity (PBMC [20]): 107%
10 | C[C@H](NC(=O)C1CCCN2C1c1ccccc1S2(=O)=O)C(=O)N[C@H](CCC(=O)O)C(=O)O (stereo partly specified) |  |  | Non-toxic |  |  |  | 110.5 |  |  |  | Non-toxic | Non-toxic |  | 
11 | C[C@H](NC(=O)CNC(=O)c1cc2ccccc2[nH]1)C(=O)N[C@H](CCC(=O)O)C(N)=O |  |  | Non-toxic |  | 101 |  | 126.2 | 90.5 |  |  | Non-toxic | Non-toxic |  | Activity (PBMC [23]): 102%; Activity (PBMC [15]): 74%; Activity (PBMC [16]): 71.5%; Activity (PBMC [24]): 93.5%; Activity (PBMC [25]): 91.5%; Activity (PBMC [26]): 76%; Activity (PBMC [27]): 98.5%; Activity (PBMC [13]): 98.5%
12 | C[C@H](NC(=O)CNC(=O)c1cc2ccccc2[nH]1)C(=O)N[C@H](CCC(=O)O)C(=O)O |  |  | Non-toxic |  | 103.5 |  | 118.5 | 78 |  |  | Non-toxic | Non-toxic |  | Activity (PBMC [23]): 75.8%; Activity (PBMC [15]): 76.8%; Activity (PBMC [16]): 68.5%; Activity (PBMC [24]): 63.5%; Activity (PBMC [25]): 96.5%; Activity (PBMC [26]): 42.5%; Activity (PBMC [27]): 90%; Activity (PBMC [13]): 95.5%
13 | C[C@@H](NC(=O)CCCCN1C(=O)c2ccccc2S1(=O)=O)C(=O)N[C@@H](CCC(=O)O)C(N)=O |  |  | Non-toxic |  |  |  | 91 |  |  |  | Non-toxic | Non-toxic |  | 
14 | C[C@H](NC(=O)CCCCN1C(=O)c2ccccc2S1(=O)=O)C(=O)N[C@H](CCC(=O)O)C(N)=O | 98 | 109 | Non-toxic | 103 | 108.5 | 81 | 114 | 106 | 91.5 | 84.5 | Non-toxic | Non-toxic | 96 | Activity (PBMC [20]): 97.5%
15 | C[C@H](NC(=O)CCNC(=O)c1cc2ccccc2[nH]1)c1noc(CCC(=O)O)n1 |  |  | Non-toxic |  |  |  | 113.4 |  |  |  | Non-toxic | Non-toxic |  | 
